Columns and labels:
[1] = system: Raji; assay: Tumor promoting activity in human Raji cells assessed as induction of EBV-early antigen activation after 48 hrs by FITC staining based indirect immunofluorescence assay; type: cell-based
Procedure, shortened: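 Raji cells (5 × 10⁵/mL) were grown in RPMI 1640 with 10% FBS at 37 °C and 5% CO₂, with 4 mM sodium n-butyrate as synergist. Compounds were tested at 10, 100 or 1000 nM final, with DMSO at 0.4% final, for 48 h. Cell smears were stained by indirect immunofluorescence using NPC patient serum and FITC anti-human IgG. At least 500 cells were counted and the percentage of EA-positive cells recorded.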

[2] = n-Octanol-water partition coefficient, log P of the compound by HPLC analysis; type: physicochemical
[3] = Growth inhibition of human HBC4 cells after 48 hrs by sulforhodamine B assay; type: functional; settings: HBC4, 48 h
Procedure, shortened: (§1)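 Cell line from a 39-line human cancer panel, grown in RPMI 1640 with 5% FBS and attached overnight. Exposed 48 h to drug at 10⁻⁸ to 10⁻⁴ M (tenfold steps). Sulforhodamine B read at 525 nm against control and time-0 wells. % growth = 100[(T − T₀)/(C − T₀)] from duplicate points; GI₅₀ is the level giving 50.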

[4] = system: MDA-MB-231; assay: Growth inhibition of human MDA-MB-231 cells after 48 hrs by sulforhodamine B assay; type: functional; settings: MDA-MB-231, 48 h; procedure, shortened: as §1
[5] = system: SNB-78; assay: Growth inhibition of human SNB-78 cells after 48 hrs by sulforhodamine B assay; type: functional; settings: SNB-78, 48 h; procedure, shortened: as §1
[6] = system: HCC 2998; assay: Growth inhibition of human HCC2998 cells after 48 hrs by sulforhodamine B assay; type: functional; settings: HCC 2998, 48 h; procedure, shortened: as §1
[7] = system: NCI-H460; assay: Growth inhibition of human NCI-H460 cells after 48 hrs by sulforhodamine B assay; type: functional; settings: NCI-H460, 48 h; procedure, shortened: as §1
[8] = system: A549; assay: Growth inhibition of human A549 cells after 48 hrs by sulforhodamine B assay; type: functional; settings: A549, 48 h; procedure, shortened: as §1
[9] = system: LOX IMVI; assay: Growth inhibition of human LOXIMVI cells after 48 hrs by sulforhodamine B assay; type: functional; procedure, shortened: as §1
[10] = system: St-4; assay: Growth inhibition of human St-4 cells after 48 hrs by sulforhodamine B assay; type: functional; settings: St-4, 48 h; procedure, shortened: as §1
[11] = system: Raji; assay: Tumor promoting activity in human Raji cells assessed as induction of EBV-early antigen activation at 1 uM after 48 hrs by FITC staining based indirect immunofluorescence assay; type: cell-based
Procedure, shortened: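 Raji B-lymphoblastoid cells (5 × 10⁵/mL) held 48 h at 37 °C, 5% CO₂, in RPMI 1640 with 10% FBS. Medium contained 4 mM sodium n-butyrate and compound at 10, 100 or 1000 nM final, with 0.4% DMSO final. Smears stained by indirect immunofluorescence using NPC patient serum and FITC anti-human IgG. At least 500 cells counted; result given as % EA-positive.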

[12] = target: Protein kinase C alpha type (Homo sapiens, UniProt P17252); assay: Inhibition of [3H]PDBu binding to PKCalpha C1A domain
Procedure, shortened: (§2)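 Displacement of [³H]PDBu (20 nM) from synthetic PKC C1 peptides (10−20 nM; about 3 nM properly folded) in 50 mM Tris-maleate, pH 7.4 at 4 °C. Buffer held 50 μg/mL phosphatidylserine and 3 mg/mL bovine γ-globulin, with inhibitor at various concentrations. IC₅₀ taken from 50% loss of specific binding by probit; Ki by the Sharkey–Blumberg method.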

[13] = target: Protein kinase C beta type (Homo sapiens, UniProt P05771); assay: Inhibition of [3H]PDBu binding to PKCbeta C1A domain; procedure, shortened: as §2
[14] = target: Protein kinase C gamma type (Homo sapiens, UniProt P05129); assay: Inhibition of [3H]PDBu binding to PKCgamma C1A domain; procedure, shortened: as §2
[15] = target: Protein kinase C delta type (Homo sapiens, UniProt Q05655); assay: Inhibition of [3H]PDBu binding to PKCdelta C1B domain; procedure, shortened: as §2
[16] = target: T1, Protein kinase C epsilon type (Homo sapiens, UniProt Q02156); assay: Inhibition of [3H]PDBu binding to PKCepsilon C1B domain; procedure, shortened: as §2
T1 sequence (Q02156 whole entry): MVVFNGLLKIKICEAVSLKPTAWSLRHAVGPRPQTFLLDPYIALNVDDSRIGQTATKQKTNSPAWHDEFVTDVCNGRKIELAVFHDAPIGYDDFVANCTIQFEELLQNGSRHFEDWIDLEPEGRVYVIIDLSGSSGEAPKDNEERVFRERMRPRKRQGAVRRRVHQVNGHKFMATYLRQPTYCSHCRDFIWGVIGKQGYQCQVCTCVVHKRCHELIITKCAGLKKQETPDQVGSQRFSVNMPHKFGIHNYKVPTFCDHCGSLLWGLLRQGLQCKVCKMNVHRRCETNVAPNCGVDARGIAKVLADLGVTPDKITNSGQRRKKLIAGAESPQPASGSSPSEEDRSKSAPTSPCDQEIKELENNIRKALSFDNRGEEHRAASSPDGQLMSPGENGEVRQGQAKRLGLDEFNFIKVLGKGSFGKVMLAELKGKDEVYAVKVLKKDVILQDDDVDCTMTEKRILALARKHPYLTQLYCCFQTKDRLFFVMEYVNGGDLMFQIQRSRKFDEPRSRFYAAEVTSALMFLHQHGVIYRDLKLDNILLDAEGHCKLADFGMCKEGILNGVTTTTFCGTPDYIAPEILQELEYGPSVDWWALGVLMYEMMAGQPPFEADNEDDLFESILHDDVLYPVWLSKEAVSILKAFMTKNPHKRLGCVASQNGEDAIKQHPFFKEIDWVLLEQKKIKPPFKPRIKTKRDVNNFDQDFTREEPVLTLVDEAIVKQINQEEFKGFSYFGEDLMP

[17] = target: Protein kinase C eta type (Homo sapiens, UniProt P24723); assay: Inhibition of [3H]PDBu binding to PKCeta C1B domain; procedure, shortened: as §2
[18] = target: Protein kinase C theta type (Homo sapiens, UniProt Q04759); assay: Inhibition of [3H]PDBu binding to PKCtheta C1B domain; procedure, shortened: as §2
[19] = system: Mus musculus; assay: Tumor promoting activity in ICR mouse assessed as effect on DMBA-mediated skin carcinogenesis at 8.5 nmol administered 1 week after DMBA challenge twice weekly measured after 20 weeks by two-stage carcinogenesis test; type: organism-based; settings: in vivo, 3360 h
Procedure, shortened: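 Two-stage skin carcinogenesis in ICR mice, with 10 mice per group. The back skin was initiated with a single 390 nmol DMBA dose, then treated with the test compound. The control group received DMBA plus 1.7 nmol TPA. Read-outs were percentage of tumor-bearing mice and papillomas per mouse, compared by Fisher's exact test and Welch's t-test (p < 0.05).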

[20] = system: Mus musculus; assay: Tumor promoting activity in ICR mouse assessed as effect on DMBA-mediated skin carcinogenesis at 1.7 nmol administered 1 week after DMBA challenge twice weekly measured by two-stage carcinogenesis test; type: organism-based; settings: in vivo, 168 h
Procedure, shortened: (§3)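 Two-stage mouse skin model in ICR mice, 10 per group. Back skin initiated with a single 390 nmol dose of DMBA, then promoted with 1.7 nmol of test compound; TPA served as control. Scored as tumor-bearing mice (%), compared by Fisher's exact test, and papillomas per mouse, compared by Welch's t-test; p < 0.05.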

[21] = system: Mus musculus; assay: Tumor promoting activity in ICR mouse assessed as effect on DMBA-mediated skin carcinogenesis at 1.7 nmol administered 1 week after DMBA challenge twice weekly measured after 6 weeks by two-stage carcinogenesis test; type: organism-based; settings: in vivo, 1008 h; procedure, shortened: as §3
[22] = system: Mus musculus; assay: Tumor promoting activity in ICR mouse assessed as effect on DMBA-mediated skin carcinogenesis at 1.7 nmol administered 1 week after DMBA challenge twice weekly measured after 11 weeks by two-stage carcinogenesis test; type: organism-based; settings: in vivo, 1848 h; procedure, shortened: as §3
[23] = system: Mus musculus; assay: Tumor promoting activity in DMBA treated ICR mouse assessed as number of papillomas at 1.7 nmol administered 1 week after DMBA challenge twice weekly measured after 20 weeks by two-stage carcinogenesis test; type: organism-based; settings: in vivo, 3360 h; procedure, shortened: as §3

Sequence of Protein kinase C delta type (Q05655 whole entry, the tested form may be a part): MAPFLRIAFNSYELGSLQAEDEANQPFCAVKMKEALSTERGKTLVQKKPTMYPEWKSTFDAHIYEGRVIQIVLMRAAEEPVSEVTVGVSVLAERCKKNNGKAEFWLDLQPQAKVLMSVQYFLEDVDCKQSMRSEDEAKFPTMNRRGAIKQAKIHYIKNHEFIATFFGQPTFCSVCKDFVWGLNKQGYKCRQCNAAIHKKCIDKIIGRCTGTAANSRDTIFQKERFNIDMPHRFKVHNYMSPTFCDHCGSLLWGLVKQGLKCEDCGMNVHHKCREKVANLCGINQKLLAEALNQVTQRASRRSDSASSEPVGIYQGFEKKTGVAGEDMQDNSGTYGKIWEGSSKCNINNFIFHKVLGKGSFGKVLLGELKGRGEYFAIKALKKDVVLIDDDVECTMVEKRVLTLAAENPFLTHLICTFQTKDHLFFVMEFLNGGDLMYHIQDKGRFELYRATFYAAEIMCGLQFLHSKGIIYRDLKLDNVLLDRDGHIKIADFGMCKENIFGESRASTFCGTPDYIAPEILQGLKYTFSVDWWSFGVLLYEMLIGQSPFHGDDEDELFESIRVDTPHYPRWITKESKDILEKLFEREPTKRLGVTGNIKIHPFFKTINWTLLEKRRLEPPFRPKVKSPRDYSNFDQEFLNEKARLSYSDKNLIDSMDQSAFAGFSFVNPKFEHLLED
Sequence of Protein kinase C eta type (P24723 whole entry, the tested form may be a part): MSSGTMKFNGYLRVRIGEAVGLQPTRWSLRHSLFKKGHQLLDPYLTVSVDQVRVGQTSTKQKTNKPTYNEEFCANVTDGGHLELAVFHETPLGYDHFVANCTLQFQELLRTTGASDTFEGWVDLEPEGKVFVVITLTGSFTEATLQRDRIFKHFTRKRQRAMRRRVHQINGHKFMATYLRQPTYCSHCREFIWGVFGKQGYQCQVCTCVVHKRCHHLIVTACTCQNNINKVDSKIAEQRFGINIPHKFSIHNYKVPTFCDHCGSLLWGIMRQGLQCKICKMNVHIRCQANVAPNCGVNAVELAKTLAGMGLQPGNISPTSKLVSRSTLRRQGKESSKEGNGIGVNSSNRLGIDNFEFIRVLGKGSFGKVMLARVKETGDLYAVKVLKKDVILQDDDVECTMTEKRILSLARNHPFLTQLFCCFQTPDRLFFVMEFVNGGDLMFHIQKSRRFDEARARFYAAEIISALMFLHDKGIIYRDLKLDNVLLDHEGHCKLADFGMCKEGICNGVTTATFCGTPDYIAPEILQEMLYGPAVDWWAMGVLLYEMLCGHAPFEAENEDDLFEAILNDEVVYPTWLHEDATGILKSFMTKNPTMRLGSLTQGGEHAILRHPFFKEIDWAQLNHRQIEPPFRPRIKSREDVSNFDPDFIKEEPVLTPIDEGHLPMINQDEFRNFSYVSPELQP
Sequence of Protein kinase C theta type (Q04759 whole entry, the tested form may be a part): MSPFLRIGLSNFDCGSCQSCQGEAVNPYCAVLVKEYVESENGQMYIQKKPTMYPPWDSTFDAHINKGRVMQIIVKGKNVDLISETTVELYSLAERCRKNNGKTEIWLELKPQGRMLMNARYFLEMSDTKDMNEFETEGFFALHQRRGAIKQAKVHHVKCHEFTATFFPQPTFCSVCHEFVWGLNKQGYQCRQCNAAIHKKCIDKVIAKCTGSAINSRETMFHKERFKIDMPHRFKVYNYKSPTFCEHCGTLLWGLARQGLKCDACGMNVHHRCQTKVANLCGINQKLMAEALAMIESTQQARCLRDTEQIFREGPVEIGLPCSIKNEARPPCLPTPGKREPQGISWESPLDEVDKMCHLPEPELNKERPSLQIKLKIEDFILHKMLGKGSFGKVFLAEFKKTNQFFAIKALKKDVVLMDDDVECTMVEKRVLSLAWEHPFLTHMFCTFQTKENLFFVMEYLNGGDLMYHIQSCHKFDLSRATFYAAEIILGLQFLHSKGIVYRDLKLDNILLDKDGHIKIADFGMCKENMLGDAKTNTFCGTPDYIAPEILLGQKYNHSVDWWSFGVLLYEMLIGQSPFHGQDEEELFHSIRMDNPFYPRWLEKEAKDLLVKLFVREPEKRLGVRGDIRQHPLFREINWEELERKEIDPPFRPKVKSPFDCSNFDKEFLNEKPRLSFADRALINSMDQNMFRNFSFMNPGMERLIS
Sequence of Protein kinase C beta type (P05771 whole entry, the tested form may be a part): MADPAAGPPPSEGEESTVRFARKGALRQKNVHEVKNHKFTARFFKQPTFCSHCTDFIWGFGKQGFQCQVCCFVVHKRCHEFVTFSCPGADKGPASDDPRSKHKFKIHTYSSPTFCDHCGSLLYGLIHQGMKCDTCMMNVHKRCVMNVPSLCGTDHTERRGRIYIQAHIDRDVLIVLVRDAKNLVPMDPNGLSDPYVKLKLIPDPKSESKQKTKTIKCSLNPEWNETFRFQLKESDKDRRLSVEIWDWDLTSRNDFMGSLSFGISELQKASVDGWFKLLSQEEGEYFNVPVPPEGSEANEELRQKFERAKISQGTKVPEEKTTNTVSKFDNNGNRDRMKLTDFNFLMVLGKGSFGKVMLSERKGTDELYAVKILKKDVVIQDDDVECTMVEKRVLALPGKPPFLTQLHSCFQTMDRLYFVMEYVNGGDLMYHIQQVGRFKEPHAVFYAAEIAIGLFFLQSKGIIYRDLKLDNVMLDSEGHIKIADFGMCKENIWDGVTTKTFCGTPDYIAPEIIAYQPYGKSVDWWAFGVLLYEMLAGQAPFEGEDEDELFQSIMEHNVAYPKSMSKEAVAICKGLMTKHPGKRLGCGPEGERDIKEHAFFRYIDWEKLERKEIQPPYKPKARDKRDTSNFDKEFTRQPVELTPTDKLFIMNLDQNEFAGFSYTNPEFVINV

| Structure (SMILES) | logP [2] | GI50 [3] | GI50 [4] | GI50 [5] | GI50 [6] | GI50 [7] | GI50 [8] | GI50 [9] | GI50 [10] | Activity [11] | Ki [12] | Ki [13] | Ki [14] | Ki [15] | Ki [16] | Ki [17] | Ki [18] | further results |
| --- | --- | --- | --- | --- | --- | --- | --- | --- | --- | --- | --- | --- | --- | --- | --- | --- | --- | --- |
| CC1(C)CC[C@@H]2CC(=O)O[C@@H](CO)CC(=O)O[C@@H]3C[C@@H](CCCCc4cccc(O)c4)O[C@@]1(C3)O2 | 3.3 |  |  |  |  |  |  |  |  |  |  |  |  |  |  |  |  | Activity [1]: Toxic |
| C[C@@H]1CC(C)(C)[C@@]23C[C@@H](C[C@@H](CCCCc4cccc(O)c4)O2)OC(=O)C[C@H](CO)OC(=O)C[C@@H]1O3 | 3.7 | 275 nM | 1550 nM | 17400 nM | 4070 nM | 1260 nM | 7410 nM | 4170 nM | 6030 nM | < 10% | 15 nM | 15 nM | 12 nM | 3.3 nM | 17 nM | 5.9 nM | 2.9 nM |  |
| C[C@H]1[C@@H]2C[C@@]3(O[C@H](CCC3(C)C)CC(=O)O[C@@H](CO)CC(=O)O2)O[C@@H]1CCCCc1cccc(O)c1 | 3.6 | 33.1 nM | 126 nM | 891 nM | 339 nM | 85.1 nM | 977 nM | 617 nM | 575 nM | < 10% | 4.7 nM | 12 nM | 5.5 nM | 0.46 nM | 2 nM | 0.45 nM | 0.54 nM | Activity [19]: Non-toxic |
| CO[C@@H](CC[C@H](C)[C@H]1O[C@@]23C[C@H](OC(=O)C[C@H]([C@@H](C)O)OC(=O)C[C@](O)(O2)[C@H](C)CC3(C)C)[C@@H]1C)c1cccc(O)c1 [DEBROMOAPLYSIATOXIN] | 4.4 | 339 nM | 933 nM | 15800 nM | 813 nM | 347 nM | 1150 nM | 2040 nM | 363 nM | Toxic | 0.26 nM | 0.17 nM | 0.38 nM | 0.2 nM | 0.63 nM | 0.11 nM | 0.11 nM | Activity [20]: Toxic |
| CCCCCCCCCCCCCC(=O)O[C@@H]1[C@@H](C)[C@@]2(O)[C@@H](C=C(CO)C[C@]3(O)C(=O)C(C)=C[C@@H]23)[C@@H]2C(C)(C)[C@]12OC(C)=O [PHORBOL MYRISTATE ACETATE] |  |  |  |  |  |  |  |  |  | Toxic |  |  |  |  |  |  |  | Activity [21]: Toxic; Activity [22]: 100%; Activity [23]: Toxic |

Source: ChEMBL document CHEMBL2146455, “Structure-activity studies on the spiroketal moiety of a simplified analogue of debromoaplysiatoxin with antiproliferative activity” (J Med Chem, 2012)
